Published values collected from several papers.
Compare with care: the assays were run in different laboratories.
RPS6KA4: Ribosomal protein S6 kinase alpha-4 (RPS6KA4, Homo sapiens, UniProt O75676)
RPS6KA4 C-terminal kinase domain: Ribosomal protein S6 kinase alpha-4, C-terminal kinase domain (RPS6KA4, Homo sapiens, UniProt O75676)

SMILES | target | assay | setting | quantity | result
O=c1[nH]c2ccccc2n1C1CCN(Cc2ccc(-c3[nH]c4cc5ncnc5cc4nc3-c3ccccc3)cc2)CC1 | RPS6KA4 | cell-free assay | 0.5 µM | remaining signal | 98.8%
Cn1cc(-c2cc(F)cc(N3CCn4c(cc5c4CCCC5)C3=O)c2CO)cc(Nc2ccc(N3CCN(C4COC4)CC3)cn2)c1=O | RPS6KA4 | enzyme activity, inhibitor | 0.1 µM | inhibition | 15%
N#CC1(c2ccccn2)CCN(Cc2cc(C(=O)O)c(=O)n3ccccc23)CC1 | RPS6KA4 C-terminal kinase domain | cell-free assay, competition with immobilised ligand | 1 µM | remaining binding | 65%
Cc1nn(C)cc1-c1nc2c(N3CCN(Cc4ccc(Cl)cc4)CC3)c(Cl)cnc2[nH]1 | Ribosomal protein S6 kinase alpha-4, N-terminal kinase domain (RPS6KA4, Homo sapiens, UniProt O75676) | binding, competition with immobilised ligand | 1 µM | remaining binding | 62%
Cn1cc(-c2cccc(N3CCc4c(sc5c4CC(C)(C)C5)C3=O)c2CO)cc(Nc2ccncn2)c1=O | RPS6KA4 | enzyme activity, inhibitor | 1 µM | inhibition | 3%
Cn1cncc1[C@](O)(COc1ccc(C#N)cc1-c1ccc(OC(F)(F)F)cc1)c1ccc(C#N)cc1 | RPS6KA4 C-terminal kinase domain | cell-free assay, competition with immobilised ligand | 1 µM | remaining binding | 76%
CC(C)(C)c1cc(C=C(C#N)C#N)cc(Br)c1O | RPS6KA4 | enzyme activity, inhibitor | 0.5 µM | remaining activity | 90.9%
Nc1ncc(-c2nc(N3CCOCC3)nc(N3CCOCC3)n2)c(C(F)F)n1 | RPS6KA4 C-terminal kinase domain | binding, competition with immobilised ligand | 10 µM | remaining binding | 63%
